FID counter = compounds displacing fluorescent DNA intercalator, primary screen, artefact control for HCV NS3 helicase inhibitor project, biochemical, FID fluorescence. inhibition, % at 7.9 µM. DNA fluorescent intercalator displacement. AID 1845, 2009. 0.17% of 290,000 active; in the data active means inhibition above about 37%;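 further: higher means more ethidium bromide displaced from hairpin DNA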
NS3 helicase inh = inhibitors of HCV NS3 helicase, primary screen, biochemical, Cy5 molecular beacon fluorescence; inhibition, % at 10.9 µM; AID 1800, 2009; NS3 helicase DNA unwinding; Hepatitis C virus NS3 helicase; 0.56% of 290,000 active;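 active means inhibition above the mean of all tested compounds plus 3 SD, set per campaign, cut at about 35% in these data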
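Material: hepatitis C virus NS3 helicase domain fragment enzyme; measured by: Cy5 fluorescence, 0 and 60 min reads; control set: DMSO and thioflavine S; incubation: 60 min unwinding reaction at 25 °C after ATP addition; read-out basis: % inhibition from 60/0 min fluorescence ratio, DMSO 0%, thioflavine S 100%; repeats: singlicate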
GPR7 antag = GPR7 receptor antagonists, primary screen, cell-based, fluorescence, single concentration. GPR7-expressing cells, fluorescence antagonist assay. inhibition, % at 4.4 µM. 1.1% of 290,000 active. AID 1861, 2009. Neuropeptides B/W receptor type 1 (Homo sapiens), P48145; in the data active means inhibition above about 16%, passing the limit was not always enough;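 further: cells stimulated with the agonist NPW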
core dimer inh = inhibitors of HCV core protein dimerization, primary screen, biochemical, TR-FRET, high-throughput; inhibition, % at 5 µM; 0.33% of 300,000 active; TR-FRET GST/Flag-core106 dimerization, 1536-well; AID 1899, 2009;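 active means inhibition above the mean of all tested compounds plus 3 SD, set per screening campaign, cut at about 45% in these data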
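System – GST-tagged and Flag-tagged HCV core protein residues 1-106 · Repeats – one well for each compound · Technique – TR-FRET 671 and 617 nm emission · Doses – one concentration, 5 µM, in 0.5% DMSO · Times – 4 h, 22.5 °C incubation · Also added – Eu donor and XL665 acceptor anti-tag antibodies · Measure – percent inhibition of core106 dimerization signal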
pCIP destab = p/CIP-EGFP fusion destabilizers, primary screen, fluorescence, F442A cells. Q05BA5. 16 h. decrease of EGFP signal, % at 10 µM. 0.01% of 290,000 active. AID 1984, 2009;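 active means EGFP signal decrease of at least 30% at 10 µM or well 3 SD below plate mean, unless failing retest; inactive means the rest, including hits failing retest or dose response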
GPR7 antag cf = GPR7 receptor antagonists, confirmation, cell-based, fluorescence, single concentration | shares compounds with GPR7 antag | GPR7-expressing cells, calcium fluorescence antagonist mode | inhibition, % at 4.4 µM | 52% of 2,400 active; in the data active means inhibition above about 24%;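 further: stimulated with the GPR7 agonist NPW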
MCHR1 antagonist = MCHR1 antagonists in cells, counter-screen for GPR7 antagonist project, cell-based, fluorescence, human; inhibition, % at 4.4 µM; 62% of 2,400 active; MCHR1-expressing cells, fluorescence antagonist assay; shares compounds with GPR7 antag; in the data active means inhibition above about 22%
Each line names hits and unclear results; the compound was inactive in the other large screens (follow-up assays come after a bar, where shown); ! = a repeat was not active. Shown are actives, neighbours in structure and some others; about 1.9% of the full set was active somewhere.

[O-]/C(=C(\C(=S)Nc1ccc(SC(F)F)cc1)[n+]1ccccc1)c1ccc(Cl)cc1Cl	none
COc1ccc2c(c1)sc(N)[n+]2Cc1cc(C)cc2cccnc12	GPR7 antag 38 | GPR7 antag cf 41 | MCHR1 antagonist 57
COc1cc([N+](=O)[O-])ccc1NC(=O)Oc1ccc(NC(C)=O)cc1	none
COC(=O)[C@@H](NC(=O)c1ccc2c(c1)S(=O)(=O)c1ccccc1C2=O)C(C)C	GPR7 antag 22 | GPR7 antag cf inactive | MCHR1 antagonist inactive
CCOc1ccccc1N=c1oc2cc(O)ccc2cc1C(=O)NCC1CCCO1 (configuration not stated)	GPR7 antag 28.7 | GPR7 antag cf inactive | MCHR1 antagonist inactive
O=C(N[C@@H](Cc1ccccc1)C(=O)N1CCC2(CC1)NCCc1[nH]cnc12)c1cccc(F)c1	none
O=C(CSCc1ccccc1)Nc1ccc2c(c1)C(=O)NC2=O	GPR7 antag 24 | GPR7 antag cf 35 | MCHR1 antagonist 34
O=c1oc(-c2ccc(Br)cc2)nc2ccccc12	none
COC(=O)C1=C(C)Nc2nc(SCc3ccccc3)[nH]c(=O)c2C1c1cccs1 (configuration not stated)	GPR7 antag 33 | GPR7 antag cf inactive | MCHR1 antagonist 34
O=C(N/C(=C\c1cccc([N+](=O)[O-])c1)C(=O)N1CCOCC1)c1ccc([N+](=O)[O-])cc1	GPR7 antag 23 | GPR7 antag cf inactive | MCHR1 antagonist inactive
Cc1ccc(C(CC(=O)N2CCNCC2)c2ccccc2)c(O)c1C (configuration not stated)	GPR7 antag 33.2 | GPR7 antag cf inactive | MCHR1 antagonist inactive
COc1ccc(S(=O)(=O)N2CCC(C(=O)NCCc3ccc4c(c3)OCO4)CC2)cc1	GPR7 antag 28 | GPR7 antag cf inactive | MCHR1 antagonist inactive
S=C(NCc1ccccc1)Nc1ccc(Cl)cc1	GPR7 antag 21 | GPR7 antag cf inactive | MCHR1 antagonist 43
COCCN(C(=O)c1csnn1)C(C(=O)NC1CCCC1)c1ccccc1 (configuration not stated)	GPR7 antag 44 | GPR7 antag cf inactive | MCHR1 antagonist inactive
CCCc1cc(=O)oc2cc(OCC(=O)N3CCC(C(N)=O)CC3)ccc12	GPR7 antag 23 | GPR7 antag cf inactive | MCHR1 antagonist inactive
O=C(O)c1ccc(Nc2ccc(F)c(F)c2)c([N+](=O)[O-])c1	GPR7 antag 36 | GPR7 antag cf inactive | MCHR1 antagonist inactive
COc1ccc(/C=C/C(=O)Oc2ccc(/C=N\NC(=O)c3ccc(F)cc3)cc2)cc1	none
Cc1c(C#N)c(NC(=O)CCl)n(Cc2cccs2)c1C	none
C=CCNc1nc(C(=O)OCC(=O)NCc2ccccc2OC)cs1	none (no result: FID counter, NS3 helicase inh, GPR7 antag, pCIP destab)
CCOC(=O)c1c(NC(=O)c2cccnc2)sc(C(C)=O)c1C	GPR7 antag 23 | GPR7 antag cf inactive | MCHR1 antagonist inactive
NS(=O)(=O)c1ccc(CNS(=O)(=O)c2ccc3ccccc3c2)cc1	none
CCOC(=O)C(C)On1c(-c2ccc(Cl)cc2)nc2ccc([N+](=O)[O-])cc21 (configuration not stated)	GPR7 antag 26 | GPR7 antag cf 35 | MCHR1 antagonist 52
O=C(NCCCN1CCOCC1)/C(=C/c1ccc(F)cc1)NC(=O)c1ccccc1	none
CC1(C)CC(=O)C(C=NCCCO)=C(O)C1	GPR7 antag 27 | GPR7 antag cf inactive | MCHR1 antagonist inactive
CCOc1ccc(/C=C/c2[nH]c(=O)[nH]c(=O)c2[N+](=O)[O-])cc1	none
Cc1ccc(-c2nnc(NC3CCCC3)s2)cc1	none
O=C(COc1ccc2c3c(c(=O)oc2c1)CCC3)Nc1ccc(CCO)cc1	none
Cc1cccc(-n2nc3c(c2NC(=O)C(C)C)CSC3)c1	none
O=C(CCCc1cccs1)N1CCN(S(=O)(=O)c2ccccc2Br)CC1	GPR7 antag 29 | GPR7 antag cf inactive | MCHR1 antagonist 25
CN(C(=O)/C=C/c1ccc([N+](=O)[O-])s1)c1ccccc1	GPR7 antag 24.7 | GPR7 antag cf inactive | MCHR1 antagonist inactive
COc1ccc(CN(C)CC(O)COC(c2ccc(OC)cc2)c2ccc(OC)cc2)cc1 (configuration not stated)	GPR7 antag 28 | GPR7 antag cf 42 | MCHR1 antagonist 31
O=S(=O)(c1ccc(Cl)cc1)n1cccn1	none
Cc1cc(C)nc(SC(C)CNS(=O)(=O)c2ccccc2)n1 (configuration not stated)	none
Cc1cc(C)n(CCc2nc(-c3ccco3)cs2)n1	none
Cc1ccc(OCc2nnc(SCC(=O)NCc3ccco3)n2C)cc1	none
CCCC[n+]1c(C)sc2cc(OC)ccc21	none
Cc1ccc(N(CC(O)Cn2c3ccccc3c3ccccc32)S(C)(=O)=O)cc1 (configuration not stated)	GPR7 antag 24.3 | GPR7 antag cf 29.6 | MCHR1 antagonist 44.5
COc1ccc(Cl)cc1N(CC(=O)NC1CC2CCC1C2)S(=O)(=O)c1ccccc1 (configuration not stated)	GPR7 antag 33.3 | GPR7 antag cf 36.9 | MCHR1 antagonist 62.3
CCOc1ccc(C(C(=O)NCC2CCCO2)N(C(=O)c2snc(C(N)=O)c2N)c2ccc3c(c2)OCCO3)cc1 (configuration not stated)	none
O=C(NCCc1ccc2c(c1)OCO2)C1CCN(S(=O)(=O)c2ccc(Cl)cc2)CC1	none
CN1C(=O)C2(OCC(CO)([N+](=O)[O-])CO2)c2ccccc21 (configuration not stated)	none
O=C(c1ccccc1)N(NC(=O)C(O)(c1ccccc1)c1ccccc1)c1cccc(F)c1	GPR7 antag 37 | GPR7 antag cf inactive | MCHR1 antagonist 64
Cc1cc2c(cc1S(=O)(=O)N1CC(C)CC(C)C1)OCC(=O)N2 (configuration not stated)	none
CC(C)c1cc(NCCOCCO)n2c(nc3ccccc32)c1C#N	none
CC(=O)Nc1ccc(S(=O)(=O)Nc2ccc(S(=O)(=O)Nc3nccs3)cc2)cc1	none
O=C(O)CSc1nnc(-c2cccc(S(=O)(=O)N3CCOCC3)c2)n1-c1cccc(Cl)c1	none
CCCCCCCC1CC(CSc2ncn[nH]2)OC1=O (configuration not stated)	GPR7 antag 21 | GPR7 antag cf 38 | MCHR1 antagonist 38
CCOc1ccccc1CN1CCN(CC2=Cc3cc(OC)ccc3OC2)CC1CCO (configuration not stated)	GPR7 antag 31 | GPR7 antag cf inactive | MCHR1 antagonist inactive
O=C(CCC(=O)N1CCSc2ccccc21)Nc1ccc(F)cc1	GPR7 antag 32 | GPR7 antag cf inactive | MCHR1 antagonist inactive
Cc1ccc(CC(=O)N2CCN(c3ccc([N+](=O)[O-])cc3)CC2)cc1	GPR7 antag 39 | GPR7 antag cf 43 | MCHR1 antagonist 41

High-throughput results (PubChem)
